# TMEM16A act: activators or potentiators of mouse TMEM16A chloride channel | 340,000 tested, 0.3% active | B-score at 10 µM | AID 623877 | HEK293 TMEM16A/YFP-H148Q/I152L, iodide quench fluorescence; active compounds read low;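 active = fluorescence-ratio B-score plate-corrected deviation score at least 3 library SD below zero, with starting fluorescence score within 5 deviations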;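 note: channel opened by trigger with iodide after compound preincubation; score built on the fluorescence ratio of max minus min over baseline; more negative score means more quench and so TMEM16A activation or potentiation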
# UPR XBP1 act: adaptive UPR (XBP1) activation | activation, % at 20 µM | 330,000 tested, 0.33% active | CHO-XBP1 luciferase reporter, IRE1-XBP1 UPR activation, luminescence; percent of tunicamycin response, DMSO as zero;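 active = versus positive control, 20 µM dose yields 30% or more activation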;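 note: 100% = tunicamycin at 10 µg/mL and 0% = DMSO only wells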
#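 incubation = overnight seeding at 37 °C, 6 h compound treatment at 37 °C | assay system = CHO-XBP1 cells stably carrying IRE1-XBP1-driven luciferase reporter | input = 1000 cells per well | detection = luciferase luminescence | dosing = single point, 20 µM final compound, 1% DMSO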
# CHOP UPR activ: apoptotic UPR (CHOP) activation. activation, % at 10 µM. 330,000 tested, 0.34% active. CHO-CHOP luciferase reporter, luminescence; percent of tunicamycin response over DMSO baseline. AID 449763;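 active = at 10 µM dose, activation of 40% or more, normalized to positive control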;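 note: 100% = tunicamycin at 10 µg/mL and 0% = DMSO alone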
#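 System: CHO CHOP reporter cells. Amount: 500 cells per well. Buffer or medium: F12 medium, 10% FBS. Compound dosing: one dose, 10 µM in 0.5% DMSO. Incubation: 6 h compound exposure at 37 °C after overnight seeding. Technique: Steady-Glo luciferase luminescence. Benchmarks: tunicamycin and DMSO controls.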
# TMEM16A inh: inhibitors of mouse TMEM16A calcium-activated chloride channel | Q8BHY3 | normalized B-score (activity score, 25-100; higher = stronger inhibition) at 10 µM | HEK293 TMEM16A/YFP iodide influx fluorescence, ionomycin | 310,000 tested, 1.2% active;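 active = ratio plate-corrected score three or more library SD toward inhibition, starting fluorescence score within five deviations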;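 note: score derived from kinetic fluorescence span divided by baseline fluorescence per well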
# Hep lipid drop: hepatic lipid droplet formation modulation. AML12 mouse hepatocytes, oleate lipid droplets, BODIPY imaging. 240,000 tested, 0.4% active. AID 1656. inhibition, % at 6.5 µM;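 active = lipid droplet intensity inhibited by at least 50%, with more than 500 cells counted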
#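 System: AML12 hepatocytes (mouse). Probe or stimulus: oleic acid at 100 µM to induce lipid droplet formation. Times: overnight treatment with compound plus oleate. Detection: Image-based BODIPY and DAPI two-channel analysis. Evaluation: percent inhibition of filter-corrected integrated lipid droplet intensity per well.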
# CHOP inh: CHOP inhibition in unfolded protein response; CHO-K1 CHOP-promoter luciferase, tunicamycin-induced, 15-18 h; inhibition, % at 10 µM; 220,000 tested, 3.8% active; AID 2732;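 active = compounds that reduced the stress-induced luciferase reporter signal by more than about 70% of percent inhibition, limit read from the data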;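 note: 0% = tunicamycin plus vehicle and 100% = wells without tunicamycin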
# * marks the source's active call; other numbers are inactive results; i = inactive; · = no result given. In the library only some 4.2% were active in any assay of this set; here they are far more common.
SMILES,TMEM16A act,UPR XBP1 act,CHOP UPR activ,TMEM16A inh,Hep lipid drop,CHOP inh
O=C1Nc2ccccc2C12OCC(COc1ccc(Cl)cc1)O2 (centres undefined),i,-2,0,i,-12,80*
COc1ccc(-c2cc(-c3ccc(Br)cc3)nc3ncnn23)cc1OC,i,-2,-1,i,7,79*
CCc1cc2ccc(OC)cc2nc1SCC(=O)Nc1cc(C)on1,i,11,1,i,·,82*
CCN(CC(=O)Nc1ccc(N2CCOCC2)cc1)C(=O)c1ccc(C(F)(F)F)cc1,i,-3,0,i,19,12
Cc1cc(=O)c(C(=O)Nc2cccc(N3CCCC3=O)c2)nn1-c1ccccc1Cl,i,3,-1,·,·,·
CCc1ccc2nc(NC(=O)c3ccc(N4C(=O)CCC4=O)cc3)sc2c1,i,-1,5,i,-1,80*
Cc1cccc(Nc2nc(OCC#N)nc(N(C)C)n2)c1,i,0,1,i,3,·
c1ccc(-c2csc3ncnc(NCC4COc5ccccc5O4)c23)cc1 (centres undefined),i,·,·,i,-82,93*
O=C(NCCO)C(=O)Nc1cc2c3c(c1)CCC(=O)N3CCC2,i,-3,0,i,1,·
CC(Sc1nnc(-c2cccnc2)n1N)C(=O)Nc1ccc2c(c1)OCCO2 (centres undefined),i,-2,-1,·,·,·
COc1ccc2sc(N(CCN(C)C)C(=O)c3cc(Cl)sc3Cl)nc2c1,-5.9*,0,-1,i,-4,-4
O=C1CC2C(CC(OC(=O)c3ccc(-c4ccccc4)cc3)C2CO)O1 (centres undefined),i,6,-1,i,3,2
COc1ccccc1C(=O)Nc1nc(-c2ccc(S(=O)(=O)N3CCOCC3)cc2)cs1,i,-4,-6,100*,-7,92*
CCCNC(=O)OC[C@H]1O[C@H](CCO/N=C/C[C@@H]2C=C[C@H](OC(C)=O)[C@@H](COC(C)=O)O2)C=C[C@@H]1Oc1ccc(OC)cc1,·,-2,1,25*,-5,24
CC(C)(C)c1ccc(-c2cc(N)n[nH]2)cc1,i,-5,-7,i,·,91*
COC(=O)Cc1ccc(NC(=S)N2CCN(c3ccc(F)cc3)CC2)cc1,i,·,·,i,-84,72*
O=C(COC(=O)C1CC2C=CC1C2)Nc1cccc(S(=O)(=O)N2CCCCCC2)c1 (centres undefined),i,-1,1,100*,22,3
CCCOc1ccc(/C=N/Nc2cccc([N+](=O)[O-])c2)c(O)c1,i,4,5,i,9,74*
CCCCOP(=O)(OCCCC)C(Nc1ccccc1)c1ccc2c(c1)OCO2 (centres undefined),i,·,·,i,-37,91*
CC(C)c1cc(C(=O)Nc2cc(Cl)ccc2O)no1,i,9,6,i,·,·
CCOC(=O)c1sc(NC(=S)NC(=O)c2ccccc2Cl)c(C(=O)OCC)c1C,i,2,0,i,-9,-1
Cc1cccc(/N=C/c2c(O)ccc3oc4c(c23)CCCC4)n1,i,0,3,i,16,21
C=CCOc1ccccc1CN1CCCCCC1,i,-1,-1,i,-2,·
O=C(c1ccco1)N1CCN(c2nc(-c3ccc(F)cc3)cs2)CC1,i,0,1,i,·,11
COc1ccccc1C(=O)NCC(=O)OCC(=O)N(CC(C)C)c1c(N)n(Cc2ccccc2)c(=O)[nH]c1=O,i,-5,1,i,·,·
SMILES,TMEM16A act,UPR XBP1 act,CHOP UPR activ,TMEM16A inh,Hep lipid drop,CHOP inh
CCc1ccc2[nH]c(=O)c(CN(Cc3ccccc3OC)C(=O)Nc3ccccc3OC)cc2c1,i,4,2,i,20,71*
Cc1ccc(NC(=O)Nc2ccc(Cl)cn2)cc1,-5.9*,·,·,·,3,-19
O=c1[nH]c2cc(F)ccc2c2ccc(F)cc12,i,·,·,·,·,·
COc1ccc(C(=O)OCC(=O)Nc2ccc(OC(F)F)cc2)c(OC)c1,i,-1,0,i,43,1
Cc1cc(C=C2C(=O)c3ccccc3C2=O)c(C)n1-c1ccccc1,i,-4,-8,i,·,84*
Cc1ccc(Nc2nc(N)c([N+](=O)[O-])c(NCc3ccco3)n2)cc1C,i,3,5,i,4,79*
CCc1ccc(C2=NN(c3ccc(S(N)(=O)=O)cc3)C(c3ccc(F)cc3)C2)cc1 (centres undefined),i,12,-1,i,-1,90*
O=C(COc1ccccc1Cl)Nc1cccc(S(=O)(=O)NC2=NCCCCC2)c1,i,-1,0,i,·,·
[O-][n+]1c2ccccc2c2n1CCN1CCOC21c1ccc(Cl)cc1 (centres undefined),i,0,3,·,·,·
Cc1cc(C(=O)CN2C(=O)C(=O)N(CC(C)C)C2=O)c(C)n1C1CC1,i,2,4,·,·,·
Cc1ccc(/C=N/Nc2ncc(Cl)cc2Cl)s1,i,-3,5,25*,5,15
Cc1ccccc1-c1n[nH]c(=S)n1/N=C/c1c(C)nn(-c2ccccc2)c1C,i,2,-1,i,-10,30
Cc1c(C(=O)NCC(c2ccco2)N(C)C)oc2c(Cl)cccc12 (centres undefined),i,-2,2,i,·,·
CC1(c2ccccc2)CC(C)(C)N2C(=O)Cc3cccc1c32 (centres undefined),i,-1,1,i,-15,72*
Cc1ccc(/C=C/C(=O)C2C(=O)c3ccccc3C2=O)cc1,i,-6,-3,i,·,95*
O=S(=O)(c1ccc(Br)cc1)N1CCN(c2ccc3nnc(-c4ccccc4)n3n2)CC1,i,8,4,i,·,80*
CCS(=O)(=O)c1nc(S(=O)(=O)c2ccc(Cl)cc2)c(NCCCN2CCOCC2)s1,i,-3,-1,i,-16,·
CN(c1ccccc1)c1ccc(/C=C(\CCC(=O)O)c2nc3ccccc3s2)cc1[N+](=O)[O-],i,-1,-2,i,-1,100*
